Reference: ChEMBL document CHEMBL1138405, “Limonoid orthoacetates and antiprotozoal compounds from the roots of Pseudocedrela kotschyi” (J Nat Prod, 2007)
In brackets after ≈: the same amount, converted by molar mass.

Experiments:
[1] = test system: Trypanosoma cruzi; assay: Antiprotozoal activity against Trypanosoma cruzi Tulahuen C2C4 trypomastigotes in L6 cells; format: functional, organism-based
[2] = test system: Plasmodium falciparum; assay: Antiplasmodial activity against Plasmodium falciparum K1; format: functional, organism-based
Method in brief: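 P. falciparum K1 is a strain resistant to chloroquine and pyrimethamine.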

[3] = test system: Leishmania donovani; assay: Antiprotozoal activity against Leishmania donovani MHOM/ET/67/L82 amastigotes; format: functional, organism-based
Method in brief: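 L. donovani tested as axenic amastigotes.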

[4] = test system: Trypanosoma brucei rhodesiense; assay: Antiprotozoal activity against Trypanosoma brucei rhodesiense STIB900; format: functional, organism-based
[5] = test system: L6; assay: Cytotoxicity against rat L6 cells; format: cell-based

O=C(Cn1ccnc1[N+](=O)[O-])NCc1ccccc1 [BENZNIDAZOLE]
IC50 [1]: 0.74 µg/mL (≈ 2.84 µM)

CC1(C)C(=O)C=C[C@]2(C)[C@H]3CC[C@@]4(C)[C@H](c5ccoc5)OC(=O)[C@H]5O[C@]54[C@]3(C)C(=O)C[C@@H]12 [DEACETOXY-7-OXOGEDUNIN]
IC50 [2]: 1.77 µg/mL (≈ 4.05 µM) | IC50 [3]: 0.994 µg/mL (≈ 2.27 µM) | IC50 [4]: 3.4 µg/mL (≈ 7.75 µM) | IC50 [1]: > 30 µg/mL | IC50 [5]: > 90 µg/mL

CC1(C)C(=O)C=C[C@]2(C)[C@H]3CC[C@@]4(C)[C@H](c5ccoc5)OC(=O)[C@H]5O[C@]54[C@]3(C)[C@H](O)C[C@@H]12 [DEACETYLGEDUNIN]
IC50 [2]: 1.36 µg/mL (≈ 3.09 µM) | IC50 [3]: 1.4 µg/mL (≈ 3.18 µM) | IC50 [4]: 3.45 µg/mL (≈ 7.83 µM) | IC50 [1]: 5.2 µg/mL (≈ 11.8 µM) | IC50 [5]: 13.3 µg/mL (≈ 30.2 µM)

COC(=O)C[C@@H]1[C@](C)([C@@H](OC(C)=O)c2ccoc2)CC[C@@]23OC4(C)O[C@@]12[C@H](OC(=O)C(C)C)[C@@]1(OC(C)=O)[C@@H](OC(C)=O)[C@@]2(C)C[C@@]1(O4)[C@]31COC(=O)C[C@@H]21 [KOTSCHYIN A]
IC50 [2]: > 5 µg/mL | IC50 [3]: > 30 µg/mL | IC50 [4]: 11.6 µg/mL (≈ 15 µM) | IC50 [1]: > 30 µg/mL | IC50 [5]: > 90 µg/mL

CCCCCCCCCCCCCCCCOP(=O)([O-])OCC[N+](C)(C)C [MILTEFOSINE]
IC50 [3]: 0.12 µg/mL (≈ 0.294 µM)

COc1cc([C@@H]2c3cc4c(cc3[C@H](O)[C@H]3COC(=O)[C@H]23)OCO4)cc(OC)c1OC [PODOFILOX]
IC50 [5]: 0.005 µg/mL (≈ 0.0121 µM)
